Source: ChEMBL document CHEMBL1123815, “Heteroarotinoids. Synthesis, characterization, and biological activity in terms of an assessment of these systems to inhibit the induction of ornithine decarboxylase activity and to induce terminal differentiation of HL-60 cells” (J Med Chem, 1987)
Values belong to the molecule of their own block, whether it stands above or below them.

What was measured:
Assay type in all cases: functional
[1] = target: T1, Ornithine decarboxylase (Mus musculus) (UniProt P00860); test: Inhibition of TPA induced ODC(Ornithine decarboxylase) activity in mice epidermis at 34 nmol in the presence of TPA
T1 sequence (whole entry): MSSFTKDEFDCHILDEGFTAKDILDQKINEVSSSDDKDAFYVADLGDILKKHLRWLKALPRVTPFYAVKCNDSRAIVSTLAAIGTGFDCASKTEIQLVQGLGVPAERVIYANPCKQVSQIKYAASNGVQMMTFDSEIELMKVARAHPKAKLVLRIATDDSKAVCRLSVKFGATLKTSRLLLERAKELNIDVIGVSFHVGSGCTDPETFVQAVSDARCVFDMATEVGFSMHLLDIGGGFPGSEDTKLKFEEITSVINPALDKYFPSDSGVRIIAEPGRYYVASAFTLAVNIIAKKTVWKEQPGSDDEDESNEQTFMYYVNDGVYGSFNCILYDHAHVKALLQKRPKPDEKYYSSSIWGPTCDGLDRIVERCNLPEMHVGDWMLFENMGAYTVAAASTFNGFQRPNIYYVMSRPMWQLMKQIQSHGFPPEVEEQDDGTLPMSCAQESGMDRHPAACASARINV
Summary of the method: (§1)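 Mouse epidermis in vivo: retinoid applied to shaved back 1 h before topical 10 nmol TPA. Mice killed 5 h after TPA. Epidermis separated, homogenized and centrifuged at 30000 g. Soluble ODC activity measured as nmol CO2 released per 30 or 60 min per mg protein. Values are mean ± SE of three groups of three mice. Percent inhibition = (acetone+TPA ODC − retinoid ODC)/(acetone+TPA ODC) × 100.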

[2] = target: T1, Ornithine decarboxylase (Mus musculus); test: Inhibition of TPA induced ODC(Ornithine decarboxylase) activity in mice epidermis at 34 nmol in the presence of TPA compared to control value; summary of the method: as §1
[3] = target: T1, Ornithine decarboxylase (Mus musculus); test: Inhibition of TPA induced ODC(Ornithine decarboxylase) activity in mice epidermis at 17 nmol in the presence of TPA compared to control value; summary of the method: as §1
[4] = target: T1, Ornithine decarboxylase (Mus musculus); test: Inhibition of TPA induced ODC(Ornithine decarboxylase) activity in mice epidermis at 17 nmol in the presence of 13-cis-retinoic acid + TPA; summary of the method: as §1
[5] = target: T1, Ornithine decarboxylase (Mus musculus); test: Inhibition of TPA induced ODC(Ornithine decarboxylase) activity in mice epidermis at 0 nmol in the presence of acetone; summary of the method: as §1
[6] = target: T1, Ornithine decarboxylase (Mus musculus); test: Inhibition of TPA induced ODC(Ornithine decarboxylase) activity in mice epidermis at 17 nmol in the presence of 13-cis-retinoic acid + TPA compared to control value; summary of the method: as §1
[7] = target: T1, Ornithine decarboxylase (Mus musculus); test: Inhibition of TPA induced ODC(Ornithine decarboxylase) activity in mice epidermis at 17 nmol in the presence of TPA; summary of the method: as §1
[8] = target: T1, Ornithine decarboxylase (Mus musculus); test: Inhibition of TPA induced ODC(Ornithine decarboxylase) activity in mice epidermis at 0 nmol in the presence of acetone + TPA; summary of the method: as §1
[9] = target: T1, Ornithine decarboxylase (Mus musculus); test: Inhibition of TPA induced ODC(Ornithine decarboxylase) activity in mice epidermis at 0 nmol in the presence of acetone+ TPA; summary of the method: as §1
[10] = target: T1, Ornithine decarboxylase (Mus musculus); test: Inhibition of TPA induced ODC(Ornithine decarboxylase) activity in mice epidermis at 34 nmol in the presence of trans-retinoic acid + TPA compared to control value; summary of the method: as §1
[11] = target: T1, Ornithine decarboxylase (Mus musculus); test: Inhibition of TPA induced ODC(Ornithine decarboxylase) activity in mice epidermis at 34 nmol in the presence of trans-retinoic acid + TPA; summary of the method: as §1
[12] = target: T1, Ornithine decarboxylase (Mus musculus); test: Inhibition of TPA induced ODC(Ornithine decarboxylase) activity in mice epidermis at 0 nmol in the presence of acetone+TPA; summary of the method: as §1

ODC activity ((nM of CO2) hr-1 (mg of protein)-1) [1]: 0.95
ODC activity ((nM of CO2) hr-1 (mg of protein)-1) [4]: 0.14
inhibition [6]: 92%
inhibition [2]: 43%
ODC activity ((nM of CO2) hr-1 (mg of protein)-1) [9]: 1.67
Structure (SMILES): COC(=O)c1ccc(/C=C(\C)c2ccc3c(c2)C(C)(C)CCO3)cc1

ODC activity ((nM of CO2) hr-1 (mg of protein)-1) [1]: 1.7
inhibition [10]: 81%
ODC activity [11]: 1
inhibition [2]: 68%
ODC activity [12]: 5.3
Structure (SMILES): C/C(=C\c1ccc(CO)cc1)c1ccc2c(c1)C(C)(C)CCO2

ODC activity ((nM of CO2) hr-1 (mg of protein)-1) [1]: 1.5
inhibition [2]: 72%
Structure (SMILES): COC(=O)c1ccc(/C=C(\C)c2ccc3c(c2)C(C)(C)CO3)cc1

Further lines, the molecule ahead of its results:

Structure (SMILES): C/C(=C\c1ccc(C#N)cc1)c1ccc2c(c1)C(C)(C)CCO2
ODC activity ((nM of CO2) hr-1 (mg of protein)-1) [1]: 1.77
inhibition [2]: 0%

Structure (SMILES): C/C(=C\c1ccc(C=O)cc1)c1ccc2c(c1)C(C)(C)CCO2
ODC activity ((nM of CO2) hr-1 (mg of protein)-1) [1]: 3.5
inhibition [2]: 34%

Structure (SMILES): CC(/C=C/C=C(\C)c1ccc2c(c1)C(C)(C)CCS2)=C\C(=O)O
inhibition [3]: 89%
ODC activity ((nM of CO2) 30min-1 (mg of protein)-1) [4]: 0.1
ODC activity ((nM of CO2) 30min-1 (mg of protein)-1) [5]: 0
inhibition [6]: 89%
ODC activity ((nM of CO2) 30min-1 (mg of protein)-1) [7]: 0.1
ODC activity ((nM of CO2) 30min-1 (mg of protein)-1) [8]: 0.9

Structure (SMILES): CCOC(=O)/C=C(C)/C=C/C=C(\C)c1ccc2c(c1)C(C)(C)CCS2
inhibition [3]: 100%
ODC activity ((nM of CO2) 30min-1 (mg of protein)-1) [5]: 0
ODC activity ((nM of CO2) 30min-1 (mg of protein)-1) [7]: 0

Structure (SMILES): CC(/C=C/C=C(\C)c1ccc2c(c1)C(C)(C)CCO2)=C\C(=O)O
ODC activity ((nM of CO2) hr-1 (mg of protein)-1) [1]: 1.4
inhibition [2]: 74%

Structure (SMILES): CC(/C=C/C=C(\C)c1ccc2c(c1)C(C)(C)CCS2)=C\C(=O)OCCN1C(=O)c2ccccc2C1=O
ODC activity ((nM of CO2) hr-1 (mg of protein)-1) [1]: 0.97
inhibition [2]: 42%
